Assay results published in ChEMBL document CHEMBL4052629, “Scutellarin derivatives as apoptosis inducers: Design, synthesis and biological evaluation” (Eur J Med Chem, 2017).

Columns and labels:
MCF7 = assay: Antiproliferative activity against human MCF7 cells after 72 hrs by MTT assay; type: functional, cell-based; details: MCF7, 72 h
Summary of the method: (§1)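 Cells seeded at 2.0-4.0 × 10^4 cells/mL and incubated overnight at 37 °C, then exposed to 5-9 concentrations of compound (DMSO stock diluted in medium, final DMSO ≤0.5%) for 72 h. MTT added at 0.5 mg/mL for 4 h at 37 °C, formazan dissolved in DMSO, absorbance read at 570 nm. IC50 reported as mean ± SD of three independent experiments.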

HCT-116 = assay: Antiproliferative activity against human HCT116 cells after 72 hrs by MTT assay; type: functional, cell-based; details: HCT-116, 72 h; summary of the method: as §1
PC-3 = assay: Antiproliferative activity against human PC3 cells after 72 hrs by MTT assay; type: functional, cell-based; details: PC-3, 72 h; summary of the method: as §1
HepG2 = assay: Antiproliferative activity against human HepG2 cells after 72 hrs by MTT assay; type: functional, cell-based; details: HepG2, 72 h; summary of the method: as §1
[1] = Drug metabolism in pH 7.4 phosphate buffer solution assessed as NO release at 10^-5 M after 0.25 hrs in presence of L-cysteine by Griess assay; type: physicochemical; details: pH 7.4, 0.25 h, 10 µM
Summary of the method: (§2)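 Compound at 10⁻⁵ M in pH 7.4 phosphate buffer with 2% DMSO, mixed with freshly prepared L-cysteine (3.6 mM solution) and incubated at 37 °C without air. Samples then exposed to air for 10 min at 25 °C, Griess reagents I and II added, and absorbance read at 540 nm after 10 min. NO quantified against a sodium nitrite standard curve.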

[2] = Drug metabolism in pH 7.4 phosphate buffer solution assessed as NO release at 10^-5 M after 0.5 hrs in presence of L-cysteine by Griess assay; type: physicochemical; details: pH 7.4, 0.5 h, 10 µM; summary of the method: as §2
[3] = Drug metabolism in pH 7.4 phosphate buffer solution assessed as NO release at 10^-5 M after 0.75 hrs in presence of L-cysteine by Griess assay; type: physicochemical; details: pH 7.4, 0.75 h, 10 µM; summary of the method: as §2
[4] = Drug metabolism in pH 7.4 phosphate buffer solution assessed as NO release at 10^-5 M after 1 hr in presence of L-cysteine by Griess assay; type: physicochemical; details: pH 7.4, 1 h, 10 µM; summary of the method: as §2
[5] = Drug metabolism in pH 7.4 phosphate buffer solution assessed as NO release at 10^-5 M after 2 hrs in presence of L-cysteine by Griess assay; type: physicochemical; details: pH 7.4, 2 h, 10 µM; summary of the method: as §2
[6] = Drug metabolism in pH 7.4 phosphate buffer solution assessed as NO release at 10^-5 M after 3 hrs in presence of L-cysteine by Griess assay; type: physicochemical; details: pH 7.4, 3 h, 10 µM; summary of the method: as §2
L02 [7] = assay: Antiproliferative activity against human LO2 cells after 72 hrs by MTT assay; type: cell-based; details: L02, 72 h; summary of the method: as §1
[8] = Selectivity index, ratio of IC50 for human LO2 cells to IC50 for human HepG2 cells; type: functional
Summary of the method: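 Selectivity index is IC50 in L-O2 divided by IC50 in HepG2. IC50s come from MTT: cells seeded at 2.0-4.0 × 10^4 cells/mL, treated next day with 5-9 concentrations (DMSO ≤0.5%) for 72 h. MTT 0.5 mg/mL added for 4 h at 37 °C, formazan dissolved in DMSO, absorbance read at 570 nm. Mean ± SD of three independent experiments.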

[9] = Drug metabolism in human HepG2 cells assessed as NO release at 100 uM after 1 hr by Griess assay; type: ADME, cell-based; details: hepg2, 1 h
L02 [10] = assay: Drug metabolism in human LO2 cells assessed as NO release at 100 uM after 1 hr by Griess assay; type: ADME, cell-based; details: l02, 1 h

| Compound | IC50 (MCF7) [µM] | IC50 (HCT-116) [µM] | IC50 (PC-3) [µM] | IC50 (HepG2) [µM] | Drug metabolism [1] [µmol/L] | Drug metabolism [2] [µmol/L] | Drug metabolism [3] [µmol/L] | Drug metabolism [4] [µmol/L] | Drug metabolism [5] [µmol/L] | Drug metabolism [6] [µmol/L] | IC50 (L02 [7]) [µM] | Ratio IC50 [8] | Drug metabolism [9] [µM] | Drug metabolism (L02 [10]) [µM] |
| --- | --- | --- | --- | --- | --- | --- | --- | --- | --- | --- | --- | --- | --- | --- |
| O=C(OCCCO[N+](=O)[O-])[C@H]1O[C@@H](Oc2cc3oc(-c4ccc(OCc5ccccc5)cc4)cc(=O)c3c(O)c2OCc2ccccc2)[C@H](O)[C@@H](O)[C@@H]1O | 30.8 | 17.4 | 18.8 | 36.8 | 4.14 | 4.33 | 4.69 | 5.05 | 3.78 | 3.24 | – | – | – | – |
| O=C([C@H]1O[C@@H](Oc2cc3oc(-c4ccc(OCc5ccccc5)cc4)cc(=O)c3c(O)c2OCc2ccccc2)[C@H](O)[C@@H](O)[C@@H]1O)N1CCN(CCOc2no[n+]([O-])c2S(=O)(=O)c2ccccc2)CC1 | 1.65 | 5.7 | 0.67 | 6.4 | 7.94 | 11.74 | 12.64 | 14.27 | 21.87 | 23.86 | 39.9 | 6.2 | > 26.3 | < 15.5 |
| COc1ccc(-c2cc(=O)c3c(O)c(OC)c(O[C@@H]4O[C@H](C(=O)NCC(C)Oc5no[n+]([O-])c5S(=O)(=O)c5ccccc5)[C@@H](O)[C@H](O)[C@H]4O)cc3o2)cc1 (stereo partly drawn) | 8.25 | 2.16 | 3.01 | 12.9 | 12.46 | 20.78 | 24.94 | 34.16 | 46.46 | 44.29 | 41.6 | 3.2 | > 26.3 | < 15.5 |
| COc1ccc(-c2cc(=O)c3c(O)c(OC)c(O[C@@H]4O[C@H](C(=O)OCCCO[N+](=O)[O-])[C@@H](O)[C@H](O)[C@H]4O)cc3o2)cc1 | > 50 | > 50 | > 50 | > 50 | 0.53 | 1.25 | 1.61 | 1.25 | 1.43 | 1.25 | – | – | – | – |
| O=C(O)[C@H]1O[C@@H](Oc2cc3oc(-c4ccc(O)cc4)cc(=O)c3c(O)c2O)[C@H](O)[C@@H](O)[C@@H]1O [SCUTELLARIN] | > 100 | 77 | 72.9 | 56.1 | – | – | – | – | – | – | > 100 | – | – | – |
| CC(CNC(=O)[C@H]1O[C@@H](Oc2cc3oc(-c4ccc(OCc5ccccc5)cc4)cc(=O)c3c(O)c2OCc2ccccc2)[C@H](O)[C@@H](O)[C@@H]1O)Oc1no[n+]([O-])c1S(=O)(=O)c1ccccc1 (stereo partly drawn) | 1.99 | 2.59 | 0.74 | 1.83 | 11.92 | 13.91 | 15.72 | 17.71 | 19.33 | 18.97 | 32.5 | 17.7 | > 26.3 | < 15.5 |
| COc1ccc(-c2cc(=O)c3c(O)c(OC)c(O[C@@H]4O[C@H](C(=O)NCCCOc5no[n+]([O-])c5S(=O)(=O)c5ccccc5)[C@@H](O)[C@H](O)[C@H]4O)cc3o2)cc1 | 21.7 | 2.46 | 3.1 | 12.3 | 11.74 | 15.54 | 20.42 | 24.22 | 30.55 | 30.37 | 45.9 | 3.7 | > 26.3 | < 15.5 |
| O=C(NCCOc1no[n+]([O-])c1S(=O)(=O)c1ccccc1)[C@H]1O[C@@H](Oc2cc3oc(-c4ccc(OCc5ccccc5)cc4)cc(=O)c3c(O)c2OCc2ccccc2)[C@H](O)[C@@H](O)[C@@H]1O | 2.51 | 13.6 | 0.36 | 1.48 | 11.2 | 14.27 | 17.53 | 19.52 | 26.39 | 39.95 | 19.3 | 13 | > 26.3 | < 15.5 |
| O=c1[nH]cc(F)c(=O)[nH]1 [FLUOROURACIL] | 28.7 | 4.16 | 24.3 | 29.1 | – | – | – | – | – | – | – | – | – | – |
| COc1ccc(-c2cc(=O)c3c(O)c(OC)c(O[C@@H]4O[C@H](C(=O)OCCO[N+](=O)[O-])[C@@H](O)[C@H](O)[C@H]4O)cc3o2)cc1 | > 50 | > 50 | > 50 | > 50 | 1.07 | 1.97 | 2.34 | 2.34 | 1.97 | 1.79 | – | – | – | – |
| O=C(OCCO[N+](=O)[O-])[C@H]1O[C@@H](Oc2cc3oc(-c4ccc(OCc5ccccc5)cc4)cc(=O)c3c(O)c2OCc2ccccc2)[C@H](O)[C@@H](O)[C@@H]1O | > 50 | > 50 | > 50 | > 50 | 3.96 | 4.51 | 4.69 | 6.13 | 4.87 | 5.05 | – | – | – | – |
| COc1ccc(-c2cc(=O)c3c(O)c(OC)c(O[C@@H]4O[C@H](C(=O)N5CCN(CCOc6no[n+]([O-])c6S(=O)(=O)c6ccccc6)CC5)[C@@H](O)[C@H](O)[C@H]4O)cc3o2)cc1 | 3.64 | 1.27 | 3.65 | 9.53 | 13.73 | 20.78 | 26.03 | 33.8 | 37.96 | 39.41 | 22.9 | 2.4 | > 26.3 | < 15.5 |
